Assay results from ChEMBL document CHEMBL3351508, “Second-generation antibacterial benzimidazole ureas: discovery of a preclinical candidate with reduced metabolic liability” (J Med Chem, 2014).
Converted amounts (≈) assume the structure as drawn.

Tests used:
[1] = biological target: T1, Cytochrome P450 2B6 (Homo sapiens, UniProt P20813); assay: Drug metabolism in recombinant CYP2B6 (unknown origin) at 1 uM after 30 mins; type: ADME; conditions: recombinant enzyme, 0.5 h
T1 sequence (P20813 whole entry): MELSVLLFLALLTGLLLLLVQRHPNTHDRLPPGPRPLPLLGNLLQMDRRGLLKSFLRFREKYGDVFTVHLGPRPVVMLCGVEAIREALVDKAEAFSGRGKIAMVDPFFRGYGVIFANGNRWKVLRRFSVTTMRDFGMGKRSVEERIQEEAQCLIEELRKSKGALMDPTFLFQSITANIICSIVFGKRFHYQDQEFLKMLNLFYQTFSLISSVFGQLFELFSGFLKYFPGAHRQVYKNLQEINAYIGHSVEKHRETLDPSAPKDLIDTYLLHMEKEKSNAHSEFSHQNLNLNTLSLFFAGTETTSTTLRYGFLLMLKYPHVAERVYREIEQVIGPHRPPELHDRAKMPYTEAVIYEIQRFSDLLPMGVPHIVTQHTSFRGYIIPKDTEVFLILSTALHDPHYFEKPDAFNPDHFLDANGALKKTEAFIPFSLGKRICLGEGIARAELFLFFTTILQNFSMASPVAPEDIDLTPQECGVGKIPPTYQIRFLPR
Method in brief: (§1)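 Parent at 1 and 10 μM was incubated with individual recombinant CYP supersomes, with and without NADPH, for 0, 15 and 30 min. Formation of the imine metabolite was quantified by LC-MS/MS.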

[2] = Drug metabolism in rat assessed as metabolites in bile at 30 mg/kg, po; type: ADME, organism-based; set-up: dose 30 mg/kg, route oral; conditions: in vivo
[3] = biological target: Cytochrome P450 2C19 (Homo sapiens, UniProt P33261); assay: Drug metabolism in recombinant CYP2C19 (unknown origin) at 1 uM after 30 mins; type: ADME; conditions: recombinant enzyme, 0.5 h; method in brief: as §1
Sequence of Cytochrome P450 2C19 (P33261 whole entry): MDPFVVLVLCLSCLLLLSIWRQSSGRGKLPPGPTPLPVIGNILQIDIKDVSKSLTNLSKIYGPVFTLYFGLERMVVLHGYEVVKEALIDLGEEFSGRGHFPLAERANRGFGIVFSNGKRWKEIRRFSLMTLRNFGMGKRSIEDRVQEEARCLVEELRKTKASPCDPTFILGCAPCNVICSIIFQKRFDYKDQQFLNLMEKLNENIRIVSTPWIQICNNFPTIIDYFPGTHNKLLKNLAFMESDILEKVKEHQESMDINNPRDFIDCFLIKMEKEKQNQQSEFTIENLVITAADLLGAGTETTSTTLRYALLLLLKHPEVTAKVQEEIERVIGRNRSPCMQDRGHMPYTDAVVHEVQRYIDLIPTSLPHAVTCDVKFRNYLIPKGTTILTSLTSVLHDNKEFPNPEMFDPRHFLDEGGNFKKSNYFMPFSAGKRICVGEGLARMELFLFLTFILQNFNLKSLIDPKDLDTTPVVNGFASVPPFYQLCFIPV

[4] = biological target: T2, Cytochrome P450 2C8 (Homo sapiens, UniProt P10632); assay: Drug metabolism in recombinant CYP2C8 (unknown origin) at 1 uM after 30 mins; type: ADME; conditions: recombinant enzyme, 0.5 h; method in brief: as §1
T2 sequence (P10632 whole entry): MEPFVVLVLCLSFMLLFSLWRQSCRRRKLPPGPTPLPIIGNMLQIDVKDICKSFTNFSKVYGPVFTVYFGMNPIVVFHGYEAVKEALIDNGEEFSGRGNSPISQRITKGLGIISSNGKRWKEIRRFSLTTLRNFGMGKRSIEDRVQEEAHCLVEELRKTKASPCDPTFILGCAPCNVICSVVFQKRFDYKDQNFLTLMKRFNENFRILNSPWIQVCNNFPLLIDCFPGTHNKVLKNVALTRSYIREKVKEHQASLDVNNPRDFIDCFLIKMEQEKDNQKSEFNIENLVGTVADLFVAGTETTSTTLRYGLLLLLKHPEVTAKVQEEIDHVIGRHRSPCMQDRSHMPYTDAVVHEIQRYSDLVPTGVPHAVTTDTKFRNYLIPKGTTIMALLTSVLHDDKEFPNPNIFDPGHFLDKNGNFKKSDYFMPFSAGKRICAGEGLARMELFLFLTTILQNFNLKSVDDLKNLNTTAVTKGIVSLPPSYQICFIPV

[5] = system: Plasma; assay: Drug metabolism in rat assessed as metabolites in plasma at 30 mg/kg, po; type: ADME, organism-based; set-up: dose 30 mg/kg, route oral; conditions: in vivo
[6] = system: Staphylococcus aureus; assay: Antibacterial activity against Staphylococcus aureus ATCC 29213 by CLSI method; type: functional
Method in brief: (§2)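 Broth microdilution MIC in liquid medium following CLSI methods, with ATCC strains. Each run was accepted only if comparator antibiotics fell within their recommended quality-control ranges for the appropriate ATCC strain.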

[7] = system: Staphylococcus aureus; assay: Antibacterial activity against methicillin-susceptible Staphylococcus aureus ATCC 29213 infected in mouse thigh assessed reduction in colony forming unit at 25 mg/kg, po bid after 72 hrs; type: functional
[8] = Drug metabolism in rat assessed as metabolites in urine at 30 mg/kg, po; type: ADME, organism-based; set-up: dose 30 mg/kg, route oral; conditions: in vivo
[9] = system: Streptococcus pneumoniae; assay: Antibacterial activity against Streptococcus pneumoniae ATCC 10015 by CLSI method; type: functional; method in brief: as §2
[10] = system: Enterococcus faecalis; assay: Antibacterial activity against Enterococcus faecalis ATCC 29212 by CLSI method; type: functional; method in brief: as §2
[11] = Drug metabolism in rat assessed as metabolites in feces at 30 mg/kg, po; type: ADME, organism-based; set-up: dose 30 mg/kg, route oral; conditions: in vivo
[12] = system: Haemophilus influenzae; assay: Antibacterial activity against Haemophilus influenzae ATCC 49247 by CLSI method; type: functional; method in brief: as §2
[13] = Inhibition of Staphylococcus aureus DNA topoisomerase-4 C2E2 using pBR322 plasmid DNA as substrate by coupled enzyme reaction assay
[14] = biological target: Cytochrome P450 2C9 (Homo sapiens, UniProt P11712); assay: Drug metabolism in recombinant CYP2C9 (unknown origin) at 1 uM after 30 mins; type: ADME; conditions: recombinant enzyme, 0.5 h; method in brief: as §1
Sequence of Cytochrome P450 2C9 (P11712 whole entry): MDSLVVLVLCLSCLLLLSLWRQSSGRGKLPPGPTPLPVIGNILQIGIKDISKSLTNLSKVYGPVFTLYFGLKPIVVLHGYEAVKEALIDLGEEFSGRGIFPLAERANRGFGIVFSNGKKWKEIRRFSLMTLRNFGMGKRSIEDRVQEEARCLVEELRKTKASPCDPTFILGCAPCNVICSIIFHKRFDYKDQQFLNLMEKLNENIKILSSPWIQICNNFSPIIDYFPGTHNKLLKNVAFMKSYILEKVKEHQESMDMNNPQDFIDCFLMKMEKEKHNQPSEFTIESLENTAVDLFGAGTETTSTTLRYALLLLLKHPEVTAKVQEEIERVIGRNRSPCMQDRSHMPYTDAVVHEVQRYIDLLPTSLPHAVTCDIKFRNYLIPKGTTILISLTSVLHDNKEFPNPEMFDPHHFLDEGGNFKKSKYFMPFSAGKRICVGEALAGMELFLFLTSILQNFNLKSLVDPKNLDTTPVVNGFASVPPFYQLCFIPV

[15] = biological target: DNA gyrase (Escherichia coli, UniProt P0AES4+P0AES6); assay: Inhibition of […] Escherichia coli DNA gyrase A2B2 using pBR322 plasmid DNA as substrate by coupled enzyme reaction assay; type: protein-complex assay
[16] = system: Staphylococcus aureus; assay: Antibacterial activity against Staphylococcus aureus ATCC 29213 by CLSI method in presence of human 50% serum; type: functional; method in brief: as §2
[17] = organism: Rattus norvegicus; assay: Drug metabolism in rat assessed as reactive metabolites as rat liver protein binding per mg of protein at 100 uCi for 6 days measured on day 7; type: ADME, organism-based; conditions: in vivo, 144 h
Method in brief: (§3)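 Male rats were dosed with unlabeled compound at 90 mg/kg for 6 or 13 days, then given 100 μCi ¹⁴C-labeled compound on day 7 or 14 and killed 4 h later. Liver S9 (9000g) was washed with acetonitrile until free of unbound label and the pellet dissolved in 1 N NaOH at 60 °C. Radioactivity was counted by scintillation, normalized to Bradford protein, and expressed as pmol/mg.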

[18] = system: Staphylococcus epidermidis; assay: Antibacterial activity against Staphylococcus epidermidis ATCC 12228 by CLSI method; type: functional; method in brief: as §2
[19] = organism: Rattus norvegicus; assay: Drug metabolism in rat assessed as reactive metabolites as rat liver protein binding per mg of protein at 100 uCi for 13 days measured on day 14; type: ADME, organism-based; conditions: in vivo, 312 h; method in brief: as §3
[20] = system: Moraxella catarrhalis; assay: Antibacterial activity against Moraxella catarrhalis ATCC 25238 by CLSI method; type: functional; method in brief: as §2
[21] = system: Enterococcus faecium; assay: Antibacterial activity against Enterococcus faecium ATCC 49624 by CLSI method; type: functional; method in brief: as §2

With CCNC(=O)Nc1nc2cc(-c3cncc(F)c3)cc(-c3ncccn3)c2[nH]1 the Drug metabolism [1] was “metabolite_notdetected”, the Drug metabolism [2] was “metabolite_notdetected” and the Drug metabolism [3] was “metabolite_notdetected”. The Drug metabolism [4] was “metabolite_notdetected”, the Drug metabolism [5] was “metabolite_notdetected” and the MIC [6] was 0.016 mg/L (≈ 0.0424 µM). The log10cfu [7] was over 4, the Drug metabolism [8] was “metabolite_notdetected” and the MIC [9] was at most 0.008 mg/L. For the same compound, the MIC [10] was under 0.008 mg/L, the Drug metabolism [11] was “metabolite_notdetected” and the MIC [12] was 1 mg/L (≈ 2.65 µM). For the same compound, the Ki [13] was under 6 nM, the Drug metabolism [14] was “metabolite_notdetected” and the Ki [15] was 5 nM. The MIC [16] was 0.25 mg/L.
For CCNC(=O)Nc1nc2cc(-c3cnc(C(C)(C)O)nc3)c(F)c([C@H]3CCCO3)c2[nH]1, the Drug metabolism [17] was under 5 pmol, the MIC [18] was at most 0.008 mg/L and the MIC [6] was 0.032 mg/L (≈ 0.0747 µM). For the same compound, the Drug metabolism [19] was under 5 pmol, the MIC [9] was at most 0.008 mg/L and the MIC [10] was 0.032 mg/L (≈ 0.0747 µM). For the same compound, the MIC [20] was at most 0.016 mg/L, the MIC [12] was 0.5 mg/L (≈ 1.17 µM) and the Ki [13] was 9 nM. The MIC [21] was 0.125 mg/L (≈ 0.292 µM) and the MIC [16] was 0.25 mg/L.
